Experimental data: ChEMBL document CHEMBL6127098, “Discovery of Oral Degraders of the ROS1 Fusion Protein with Potent Activity against Secondary Resistance Mutations” (J Med Chem, 2024)
Calls of active or inactive are those of the source. The rule behind the calls is not given here.

Key:
[1] = PROTAC activity at CRBN/ROS1 in mouse BaF3 cells assessed as ROS1 degradation by immunoblotting assay; assay type: cell-based
Outline: (§1)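 IL-3-independent Ba/F3 cells expressing CD74-ROS1 variants were treated with compound. ROS1 and phospho-ROS1 were quantified by capillary immunoassay (WES) in duplicate experiments. DC50 is the concentration that lowers ROS1 or p-ROS1 by 50%; Dmax is the maximal degradation.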

BaF3 [2] = assay: Antiproliferative activity against mouse BaF3 cells expressing CD74-ROS1 incubated for 72 hrs by Alamar blue reagent based plate reader assay; assay type: functional, cell-based; conditions: BaF3, 72 h
Outline: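 Ba/F3 cells stably expressing CD74- or SLC34A2-ROS1 fusions (wild type or mutant), made by retroviral transduction, selected with puromycin, and grown without IL-3 for ≥2 weeks. Alamar Blue added for 4 h. IC50 from sigmoidal nonlinear regression; mean ± SD of triplicate experiments.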

BaF3 [3] = assay: Antiproliferative activity against mouse BaF3 cells harboring ROS1 G2032R mutant incubated for 72 hrs by Alamar blue reagent based plate reader assay; conditions: BaF3, 72 h
BaF3 [4] = assay: PROTAC activity at CRBN/ROS1 in mouse BaF3 cells assessed as maximum ROS1 degradation by immunoblotting assay relative to control; assay type: cell-based; outline: as §1
[5] = Inhibition of ROS1-S1986F-G2032R-L2086F mutant/CD74 (unknown origin) expressed in mouse BaF3 cells; assay type: cell-based, Homo sapiens
[6] = Inhibition of ROS1-G2032R-F2075C mutant/SLC34A2 (unknown origin) expressed in mouse BaF3 cells; assay type: cell-based, Homo sapiens
NCI-H2228 [7] = assay: Induction of FER degradation in human NCI-H2228 cells at 100 nM incubated for 24 hrs by proteomics analysis; assay type: cell-based
Outline: (§2)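 Lysates in RIPA with protease/phosphatase inhibitors, protein measured by BCA, trypsin-digested and TMT-labelled. Relative abundance taken as the ratio of TMT reporter ions in degrader-treated versus inhibitor-treated cells.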

[8] = Induction of CLK1 (unknown origin) degradation by Western blotting analysis; parameters: species or system Homo sapiens
BaF3 [9] = assay: Induction of ROS1 degradation in mouse BaF3 cells assessed as reduction in ROS1 level by Western blotting analysis; assay type: cell-based; outline: as §1
BaF3 [10] = assay: Induction of ROS1 L2026M degradation in mouse BaF3 cells assessed as reduction in ROS1 level by Western blotting analysis; assay type: cell-based; outline: as §1
BaF3 [11] = assay: Induction of ROS1 G2032R/F2075V degradation in mouse BaF3 cells assessed as reduction in p-ROS1 level by Western blotting analysis; assay type: cell-based; outline: as §1
BaF3 [12] = assay: Induction of ROS1 G2032R/F2075V degradation in mouse BaF3 cells assessed as reduction in ROS1 level by Western blotting analysis; assay type: cell-based; outline: as §1
BaF3 [13] = assay: Induction of ROS1 G2032R degradation in mouse BaF3 cells assessed as reduction in ROS1 level by Western blotting analysis; assay type: cell-based; outline: as §1
[14] = Induction of LTK (unknown origin) degradation by Western blotting analysis; parameters: species or system Homo sapiens
BaF3 [15] = assay: Induction of ROS1 D2033N degradation in mouse BaF3 cells assessed as reduction in ROS1 level by Western blotting analysis; assay type: cell-based; outline: as §1
BaF3 [16] = assay: Induction of ROS1 degradation in mouse BaF3 cells assessed as reduction in p-ROS1 level by Western blotting analysis; assay type: cell-based; outline: as §1
BaF3 [17] = assay: Induction of ROS1 D2033N degradation in mouse BaF3 cells assessed as reduction in p-ROS1 level by Western blotting analysis; assay type: cell-based; outline: as §1
CD74-ROS1 = CD74-ROS1 (Homo sapiens, UniProt P08922); assay: Inhibition of ROS1/CD74 (unknown origin) expressed in mouse BaF3 cells; assay type: cell-based
Chain of CD74-ROS1 (P04233 whole entry): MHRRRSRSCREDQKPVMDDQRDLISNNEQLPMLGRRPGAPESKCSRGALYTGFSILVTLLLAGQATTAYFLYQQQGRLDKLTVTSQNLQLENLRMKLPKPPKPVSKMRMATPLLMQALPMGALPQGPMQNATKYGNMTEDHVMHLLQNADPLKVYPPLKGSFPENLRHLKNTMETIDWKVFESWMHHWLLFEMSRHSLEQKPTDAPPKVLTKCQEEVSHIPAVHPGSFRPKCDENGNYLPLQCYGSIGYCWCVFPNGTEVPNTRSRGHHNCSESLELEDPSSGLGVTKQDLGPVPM
Chain of CD74-ROS1 (P08922 whole entry): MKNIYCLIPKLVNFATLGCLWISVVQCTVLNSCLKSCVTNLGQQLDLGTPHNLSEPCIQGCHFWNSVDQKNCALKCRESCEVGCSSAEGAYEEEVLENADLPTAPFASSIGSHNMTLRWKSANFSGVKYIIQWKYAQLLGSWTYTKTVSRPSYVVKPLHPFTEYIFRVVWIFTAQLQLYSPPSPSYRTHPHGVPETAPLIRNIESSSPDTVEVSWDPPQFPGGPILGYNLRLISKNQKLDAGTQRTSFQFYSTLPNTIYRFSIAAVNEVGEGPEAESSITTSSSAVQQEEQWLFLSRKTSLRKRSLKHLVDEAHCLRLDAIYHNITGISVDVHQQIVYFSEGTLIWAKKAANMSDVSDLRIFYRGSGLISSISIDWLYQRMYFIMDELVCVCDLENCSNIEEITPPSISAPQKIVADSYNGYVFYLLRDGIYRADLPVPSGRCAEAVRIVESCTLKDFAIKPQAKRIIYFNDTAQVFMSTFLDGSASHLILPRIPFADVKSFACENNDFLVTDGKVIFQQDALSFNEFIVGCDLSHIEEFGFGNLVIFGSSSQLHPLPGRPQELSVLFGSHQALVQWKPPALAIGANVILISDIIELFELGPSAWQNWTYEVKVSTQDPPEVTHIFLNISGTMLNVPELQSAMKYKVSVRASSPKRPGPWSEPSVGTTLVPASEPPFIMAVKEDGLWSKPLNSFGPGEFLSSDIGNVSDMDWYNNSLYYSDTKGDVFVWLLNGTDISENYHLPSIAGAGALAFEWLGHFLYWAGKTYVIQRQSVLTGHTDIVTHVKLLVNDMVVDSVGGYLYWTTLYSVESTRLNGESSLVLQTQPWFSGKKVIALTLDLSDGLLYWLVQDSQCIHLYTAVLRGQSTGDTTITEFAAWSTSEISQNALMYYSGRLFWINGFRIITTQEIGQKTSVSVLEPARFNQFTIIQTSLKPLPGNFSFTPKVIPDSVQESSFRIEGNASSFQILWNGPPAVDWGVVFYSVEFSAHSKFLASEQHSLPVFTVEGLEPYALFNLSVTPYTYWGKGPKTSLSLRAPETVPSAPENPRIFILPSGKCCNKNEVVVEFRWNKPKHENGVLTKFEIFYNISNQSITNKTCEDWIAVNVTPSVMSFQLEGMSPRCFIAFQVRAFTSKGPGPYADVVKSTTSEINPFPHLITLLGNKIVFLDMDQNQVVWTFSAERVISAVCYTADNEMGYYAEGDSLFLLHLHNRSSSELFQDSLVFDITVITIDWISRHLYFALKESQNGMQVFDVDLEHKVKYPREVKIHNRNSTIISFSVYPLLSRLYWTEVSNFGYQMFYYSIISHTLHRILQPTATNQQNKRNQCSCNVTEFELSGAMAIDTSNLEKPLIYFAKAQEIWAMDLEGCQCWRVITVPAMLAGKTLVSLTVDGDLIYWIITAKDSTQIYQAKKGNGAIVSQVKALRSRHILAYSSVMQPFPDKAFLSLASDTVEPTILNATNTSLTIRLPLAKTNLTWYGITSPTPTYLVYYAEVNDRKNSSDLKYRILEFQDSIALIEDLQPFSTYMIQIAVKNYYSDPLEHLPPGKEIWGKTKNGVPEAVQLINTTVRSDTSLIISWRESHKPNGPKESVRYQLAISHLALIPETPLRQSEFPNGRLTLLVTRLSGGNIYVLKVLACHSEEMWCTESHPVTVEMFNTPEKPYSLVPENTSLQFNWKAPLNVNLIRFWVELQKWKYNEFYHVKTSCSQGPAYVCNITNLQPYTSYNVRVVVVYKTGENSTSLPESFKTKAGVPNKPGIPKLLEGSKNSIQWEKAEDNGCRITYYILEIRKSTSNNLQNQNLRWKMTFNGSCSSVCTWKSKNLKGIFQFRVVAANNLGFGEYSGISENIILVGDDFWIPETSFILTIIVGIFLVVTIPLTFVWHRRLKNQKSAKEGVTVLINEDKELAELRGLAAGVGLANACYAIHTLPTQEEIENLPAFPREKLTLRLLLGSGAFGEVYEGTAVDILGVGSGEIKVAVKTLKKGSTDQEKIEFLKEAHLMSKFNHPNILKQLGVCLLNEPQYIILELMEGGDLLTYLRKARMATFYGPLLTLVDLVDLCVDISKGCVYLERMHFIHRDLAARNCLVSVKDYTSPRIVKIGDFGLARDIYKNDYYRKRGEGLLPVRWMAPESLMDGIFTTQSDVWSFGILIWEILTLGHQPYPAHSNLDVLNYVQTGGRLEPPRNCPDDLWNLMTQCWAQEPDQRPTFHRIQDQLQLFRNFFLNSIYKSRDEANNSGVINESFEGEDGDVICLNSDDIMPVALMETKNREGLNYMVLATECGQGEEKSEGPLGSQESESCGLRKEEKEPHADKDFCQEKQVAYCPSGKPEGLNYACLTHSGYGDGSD

[18] = molecular target: Proto-oncogene tyrosine-protein kinase ROS (Homo sapiens, UniProt P08922); assay: Induction of ROS1 (unknown origin) degradation by Western blotting analysis
Chain of Proto-oncogene tyrosine-protein kinase ROS (P08922 whole entry): as above
Outline: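 Ba/F3 cells stably expressing CD74-ROS1 (retroviral transduction, puromycin-selected, IL-3 withdrawn at least 2 weeks before use) were grown in RPMI with 10% FBS and treated with compound diluted from DMSO stock in RPMI. Total ROS1 and p-ROS1 were quantified by WES capillary immunoblot in duplicate experiments. DC50 is the concentration that reduces protein by 50%, and Dmax is the maximal degradation.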

[19] = Induction of ERBB4 (unknown origin) degradation by Western blotting analysis; parameters: species or system Homo sapiens
NCI-H2228 [20] = assay: Induction of FAK degradation in human NCI-H2228 cells at 100 nM incubated for 24 hrs by proteomics analysis; assay type: cell-based; outline: as §2
NCI-H2228 [21] = assay: Induction of ALK degradation in human NCI-H2228 cells at 100 nM incubated for 24 hrs by proteomics analysis; assay type: cell-based; outline: as §2
[22] = Induction of FLT3 (unknown origin) degradation by Western blotting analysis; parameters: species or system Homo sapiens
BaF3 [23] = assay: Induction of ROS1 G2032R degradation in mouse BaF3 cells assessed as reduction in p-ROS1 level by Western blotting analysis; assay type: cell-based; outline: as §1
BaF3 [24] = assay: Induction of ROS1 L2026M degradation in mouse BaF3 cells assessed as reduction in p-ROS1 level by Western blotting analysis; assay type: cell-based; outline: as §1
[25] = Inhibition of ROS1-V2098I mutant/SLC34A2 (unknown origin) expressed in mouse BaF3 cells; assay type: cell-based, Homo sapiens

`Cc1cc(Nc2ncc(Cl)c(Nc3ccccc3S(=O)(=O)C(C)C)n2)c(OC(C)C)cc1C1CCN(C2CCN(C3CN(c4ccc5c(c4)C(=O)N(C4CCC(=O)NC4=O)C5=O)C3)CC2)CC1` (stereo unspecified) gave a DC50 [1] of 45 nM.
Work on `COc1cc(N2CCC(N3CCN(CC4CCN(c5cccc6c5C(=O)N(C5CCC(=O)NC5=O)C6=O)CC4)CC3)CC2)ccc1Nc1ncc(Cl)c(Nc2ccccc2P(C)(C)=O)n1` (stereo unspecified) yielded an IC50 (BaF3 [2]) of 11.2 nM, an IC50 (BaF3 [3]) of 87 nM and an Emax (BaF3 [4]) of 99%. The DC50 [1] was 6 nM.
With `COc1cc(N2CCC(N3CCN(CC4CN(c5cccc6c5C(=O)N(C5CCC(=O)NC5=O)C6=O)C4)CC3)CC2)ccc1Nc1ncc(Cl)c(Nc2ccccc2P(C)(C)=O)n1` (stereo unspecified) the IC50 (BaF3 [2]) was 41 nM, the IC50 (BaF3 [3]) was 244 nM and the Emax (BaF3 [4]) was 79%. The DC50 [1] was 56 nM.
Molecule `COc1cc(N2CCN(CC3CCN(c4ccc5c(c4)CN(C4CCC(=O)NC4=O)C5=O)CC3)CC2)ccc1Nc1ncc(Cl)c(Nc2ccccc2P(C)(C)=O)n1` (stereo unspecified) has an IC50 (BaF3 [2]) of 9.5 nM, an Emax (BaF3 [4]) of 93% and a DC50 [1] of 11 nM.
Molecule `COc1cc(N2CCC(N3CCN(C)CC3)CC2)ccc1Nc1ncc(Cl)c(Nc2ccccc2P(C)(C)=O)n1` [BRIGATINIB] has an IC50 [5] of over 2000 nM.
`C[C@H]1CNC(=O)c2cnn3ccc(nc23)N[C@H](C)c2cc(F)ccc2O1` [REPOTRECTINIB] showed an IC50 [5] of over 2000 nM and an IC50 [6] of over 2000 nM.
In the case of `COc1cc(N2CCC(N3CCN(CC4CCN(c5ccc6c(c5)CN(C5CCC(=O)NC5=O)C6=O)CC4)CC3)CC2)ccc1Nc1ncc(Cl)c(Nc2ccccc2P(C)(C)=O)n1` (stereo unspecified), the Activity (NCI-H2228 [7]) is reported as “Active”, the DC50 [8] is reported as over 1000 nM and the Activity (BaF3 [9]) is reported as “Dose-Dependent Effect”. For the same molecule, the Activity (BaF3 [10]) was “Dose-Dependent Effect”, the Activity (BaF3 [11]) was “Dose-Dependent Effect” and the Activity (BaF3 [12]) was “Dose-Dependent Effect”. For the same molecule, the Activity (BaF3 [13]) was “Dose-Dependent Effect”, the DC50 [14] was over 1000 nM and the Activity (BaF3 [15]) was “Dose-Dependent Effect”. For the same molecule, the Activity (BaF3 [16]) was “Dose-Dependent Effect”, the Activity (BaF3 [17]) was “Dose-Dependent Effect” and the IC50 (CD74-ROS1) was 1.6 nM. For the same molecule, the DC50 [18] was 3.8 nM, the DC50 [19] was over 1000 nM and the Activity (NCI-H2228 [20]) was “Active”. The Activity (NCI-H2228 [21]) was “Active”, the DC50 [22] was over 1000 nM and the DC50 [1] was 3.8 nM. The Activity (BaF3 [23]) was “Dose-Dependent Effect” and the Activity (BaF3 [24]) was “Dose-Dependent Effect”.
Work on `C[C@H]1Oc2cc(cnc2N)-c2c(nn(C)c2C#N)CN(C)C(=O)c2ccc(F)cc21` [LORLATINIB] yielded an IC50 [5] of over 2000 nM and an IC50 [25] of 1.5 nM.
`COc1cc(N2CCC(N3CCN(C4CN(c5cccc6c5C(=O)N(C5CCC(=O)NC5=O)C6=O)C4)CC3)CC2)ccc1Nc1ncc(Cl)c(Nc2ccccc2P(C)(C)=O)n1` (stereo unspecified) gave an IC50 (BaF3 [2]) of 113 nM, an IC50 (BaF3 [3]) of 1040 nM and an Emax (BaF3 [4]) of 77%. For the same molecule, the DC50 [1] was 108 nM.
